The results in this text go back to ChEMBL document CHEMBL1275451, “In vitro susceptibilities of invasive isolates of Candida species: rapid increase in rates of fluconazole susceptible-dose dependent Candida glabrata isolates” (2008).

As a reminder, the MIC is the least concentration at which growth counts as inhibited. Low readings indicate inhibition by little substance, high ones a need for much substance. The term MIC50 denotes an inhibitory concentration at the 50% level, which refers to growth in some studies and to a panel of isolates in others. For orientation: MIC90 means an inhibitory concentration at the 90% level, which refers to growth in some studies and to a panel of isolates in others. High values mean weaker potency, low ones greater potency.

Common to all, as to type: functional
The subject of test [1] is Candida tropicalis. Nature of the test: Antifungal activity against Candida tropicalis after 48 hrs by CLSI method. Put shortly: (§1)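 Broth microdilution MICs were run on invasive clinical Candida isolates under CLSI M27-A2, with incubation at 35°C for 48 h before reading. Control strains were C. parapsilosis ATCC 22019 and C. krusei ATCC 6258. MICs were interpreted under the same guideline to place isolates as susceptible, susceptible-dose dependent or resistant, reported as percentage of isolates per category, with MIC range, MIC50 and MIC90.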

Test [2] concerns Candida parapsilosis. Nature of the test: Antifungal activity against Candida parapsilosis after 48 hrs by CLSI method. The conditions noted are these: Lodderomyces parapsilosis. The method, boiled down: as §1
In test [3] the test system is Pichia kudriavzevii. Nature of the test: Antifungal activity against Candida krusei after 48 hrs by CLSI method. The method, boiled down: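 Broth microdilution MICs were run on invasive clinical Candida isolates under CLSI M27-A2, with incubation at 35°C for 48 h before reading. MICs were interpreted under the same guideline to place isolates as susceptible, susceptible-dose dependent or resistant, reported as percentage of isolates per category, with MIC range, MIC50 and MIC90.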

The test system of test [4] is Candida albicans. Nature of the test: Antifungal activity against Candida albicans after 48 hrs by CLSI method.
Test [5] deals with Clavispora lusitaniae. As to the kind of experiment: Antifungal activity against Candida lusitaniae after 48 hrs by CLSI method.
Test [6] deals with Meyerozyma guilliermondii. Nature of the test: Antifungal activity against Candida guilliermondii after 48 hrs by CLSI method.
Test [7] deals with Nakaseomyces glabratus. Nature of the test: Antifungal activity against Candida glabrata after 48 hrs by CLSI method.
Test [8] deals with Candida tropicalis. As to the kind of experiment: Antifungal activity against Candida tropicalis assessed as resistant isolates after 48 hrs by CLSI method. The method, boiled down:
as §1

Test [9] relates to Clavispora lusitaniae. Nature of the test: Antifungal activity against Candida lusitaniae assessed as resistant isolates after 48 hrs by CLSI method. The method, boiled down:
as §1

Test [10] has as its system Candida albicans. As to the kind of experiment: Antifungal activity against Candida albicans assessed as resistant isolates after 48 hrs by CLSI method. The method, boiled down: as §1
Test [11] deals with Nakaseomyces glabratus. Nature of the test: Antifungal activity against Candida glabrata assessed as susceptible dose-dependent isolates after 48 hrs by CLSI method. The method, boiled down:
as §1

For test [12], the system named is Nakaseomyces glabratus. As to the kind of experiment: Antifungal activity against Candida glabrata assessed as susceptible isolates after 48 hrs by CLSI method. Put shortly:
as §1

In test [13] the test system is Candida albicans. Nature of the test: Antifungal activity against Candida albicans assessed as susceptible isolates after 48 hrs by CLSI method. Put shortly:
as §1

The test system of test [14] is Nakaseomyces glabratus. As to the kind of experiment: Antifungal activity against Candida glabrata assessed as resistant isolates after 48 hrs by CLSI method. Put shortly:
as §1

The subject of test [15] is Clavispora lusitaniae. As to the kind of experiment: Antifungal activity against Candida lusitaniae assessed as susceptible isolates after 48 hrs by CLSI method. The method, boiled down:
as §1

Test [16] deals with Meyerozyma guilliermondii. As to the kind of experiment: Antifungal activity against Candida guilliermondii assessed as resistant isolates after 48 hrs by CLSI method. The method, boiled down:
as §1

Test [17] has as its system Candida tropicalis. Nature of the test: Antifungal activity against Candida tropicalis assessed as susceptible dose-dependent isolates after 48 hrs by CLSI method. The method, boiled down: as §1
Test [18] deals with Candida parapsilosis. Nature of the test: Antifungal activity against Candida parapsilosis assessed as susceptible isolates after 48 hrs by CLSI method. The method, boiled down:
as §1

Test [19] has as its system Pichia kudriavzevii. As to the kind of experiment: Antifungal activity against Candida krusei assessed as resistant isolates after 48 hrs by CLSI method. Put shortly:
as §1

Test [20] has as its system Meyerozyma guilliermondii. Nature of the test: Antifungal activity against Candida guilliermondii assessed as susceptible isolates after 48 hrs by CLSI method. The method, boiled down: as §1
Test [21] deals with Clavispora lusitaniae. Nature of the test: Antifungal activity against Candida lusitaniae assessed as susceptible dose-dependent isolates after 48 hrs by CLSI method. Put shortly:
as §1

For test [22], the system named is Candida parapsilosis. As to the kind of experiment: Antifungal activity against Candida parapsilosis assessed as susceptible dose-dependent isolates after 48 hrs by CLSI method. The method, boiled down: as §1
Test [23] deals with Pichia kudriavzevii. Nature of the test: Antifungal activity against Candida krusei assessed as susceptible dose-dependent isolates after 48 hrs by CLSI method. Put shortly:
as §1

Test [24] deals with Pichia kudriavzevii. As to the kind of experiment: Antifungal activity against Candida krusei assessed as susceptible isolates after 48 hrs by CLSI method. The method, boiled down:
as §1

In test [25] the test system is Candida albicans. As to the kind of experiment: Antifungal activity against Candida albicans assessed as susceptible dose-dependent isolates after 48 hrs by CLSI method. Put shortly: as §1
For test [26], the system named is Candida parapsilosis. As to the kind of experiment: Antifungal activity against Candida parapsilosis assessed as resistant isolates after 48 hrs by CLSI method. Put shortly:
as §1

In test [27] the test system is Candida tropicalis. Nature of the test: Antifungal activity against Candida tropicalis assessed as susceptible isolates after 48 hrs by CLSI method. The method, boiled down: as §1
In test [28] the test system is Meyerozyma guilliermondii. As to the kind of experiment: Antifungal activity against Candida guilliermondii assessed as susceptible dose-dependent isolates after 48 hrs by CLSI method. Put shortly: as §1

Values after ≈ are worked out from the molar mass of the structure shown. *1 amine or outer side, *2 acyl side, *3 side chain or, on linkers, in order; H or OH if unused. Where a SMILES comes first, the peptide text is derived from it. Bridges are numbered along the chain shown (N, C = ends). [ ]: non-standard residue; d: D form. The star is where a group is joined. hTyr(3S-OH,4S-OH,3'-OSO3H) = N[C@H](C(=O)O)[C@H](O)[C@@H](O)c1ccc(O)c(OS(=O)(=O)O)c1; pTerphenylCO(4''-OnC5H11) = CCCCCOc1ccc(-c2ccc(-c3ccc(C(=O)*)cc3)cc2)cc1; Orn(4R-OH,5R-OH) = O=C([C@H](C[C@@H](O)[C@@H](O)N[*:3])N[*:1])[*:2]; hTyr(3S-OH,4S-OH) = N[C@H](C(=O)O)[C@H](O)[C@@H](O)c1ccc(O)cc1; Pro(3S-OH,4S-Me) = C[C@H]1CN[C@H](C(=O)O)[C@H]1O; X1 = CCCCCOc1ccc(-c2cc(-c3ccc(C(=O)*)cc3)no2)cc1; Gln(3R-OH) = NC(=O)C[C@@H](O)[C@H](N)C(=O)O; Hyp = O=C(O)[C@@H]1C[C@@H](O)CN1

`CCCCCOc1ccc(-c2cc(-c3ccc(C(=O)N[C@H]4C[C@@H](O)[C@@H](O)NC(=O)[C@@H]5[C@@H](O)[C@@H](C)CN5C(=O)[C@H]([C@H](O)CC(N)=O)NC(=O)[C@H]([C@H](O)[C@@H](O)c5ccc(O)c(OS(=O)(=O)O)c5)NC(=O)[C@@H]5C[C@@H](O)CN5C(=O)[C@H]([C@@H](C)O)NC4=O)cc3)no2)cc1` [MICAFUNGIN] (X1-[Orn(4R-OH,5R-OH)]T[Hyp][hTyr(3S-OH,4S-OH,3'-OSO3H)][Gln(3R-OH)][Pro(3S-OH,4S-Me)]; lactam 1-C): the MIC in the test on Candida tropicalis [1] was 0.06 µg/mL (≈ 0.0472 µM); with Pichia kudriavzevii [3] it was 0.25 µg/mL (≈ 0.197 µM); against Candida albicans [4], 0.007 µg/mL (≈ 0.00551 µM). Further, the MIC50 is 0.06 µg/mL (≈ 0.0472 µM) in the test with Candida tropicalis [1]; 2 µg/mL (≈ 1.57 µM) in the test with Candida parapsilosis [2]; 0.25 µg/mL (≈ 0.197 µM) in the test with Pichia kudriavzevii [3]; 0.007 µg/mL (≈ 0.00551 µM) in the test on Candida albicans [4]; 0.25 µg/mL (≈ 0.197 µM) with Clavispora lusitaniae [5]; 1 µg/mL (≈ 0.787 µM) in [6]. The same compound gave an MIC50 against Nakaseomyces glabratus [7] of 0.06 µg/mL (≈ 0.0472 µM). Also, the MIC90 with Candida tropicalis [1] amounted to 0.12 µg/mL (≈ 0.0945 µM); against Candida parapsilosis [2], 2 µg/mL (≈ 1.57 µM); with Pichia kudriavzevii [3], 0.5 µg/mL (≈ 0.394 µM); with Candida albicans [4], 0.015 µg/mL (≈ 0.0118 µM); in the test with Clavispora lusitaniae [5], 0.25 µg/mL (≈ 0.197 µM); in test [6], 1 µg/mL (≈ 0.787 µM). For the same compound, the MIC90 against Nakaseomyces glabratus [7] stood at 0.06 µg/mL (≈ 0.0472 µM).

With `OC(Cn1cncn1)(Cn1cncn1)c1ccc(F)cc1F` [FLUCONAZOLE], the Activity in the test with Candida tropicalis [8] was found to be 0%; with Clavispora lusitaniae [9], 0%; in the test on Candida albicans [10] it was 0%; in the test with Nakaseomyces glabratus [11] it was 73%; in the test with Nakaseomyces glabratus [12], 22%; in the test with Candida albicans [13], 100%. Also, the Activity is 6% in the test with Nakaseomyces glabratus [14]; 100% in the test with Clavispora lusitaniae [15]; 3% in test [16]; 0% in the test with Candida tropicalis [17]; 98% in the test on Candida parapsilosis [18]; 38% in the test on Pichia kudriavzevii [19]. Moreover, the Activity in test [20] amounted to 88%; in the test on Clavispora lusitaniae [21], 0%; with Candida parapsilosis [22], 2%; in the test with Pichia kudriavzevii [23], 63%; with Pichia kudriavzevii [24], 0%; in the test on Candida albicans [25], 0%. In addition, the Activity in the test with Candida parapsilosis [26] came to 0%; in the test on Candida tropicalis [27], 100%; in test [28], 9%. Moreover, the MIC50 was 1 µg/mL (≈ 3.27 µM) against Candida tropicalis [1]; 1 µg/mL (≈ 3.27 µM) against Candida parapsilosis [2]; 32 µg/mL (≈ 104 µM) in the test on Pichia kudriavzevii [3]; 0.12 µg/mL (≈ 0.392 µM) against Candida albicans [4]; 0.25 µg/mL (≈ 0.816 µM) against Clavispora lusitaniae [5]; 16 µg/mL (≈ 52.2 µM) in the test with Nakaseomyces glabratus [7]. In addition, the MIC90 was found to be 2 µg/mL (≈ 6.53 µM) against Candida tropicalis [1]; 2 µg/mL (≈ 6.53 µM) in the test with Candida parapsilosis [2]; 64 µg/mL (≈ 209 µM) in the test on Pichia kudriavzevii [3]; 0.25 µg/mL (≈ 0.816 µM) against Candida albicans [4]; 0.5 µg/mL (≈ 1.63 µM) in the test with Clavispora lusitaniae [5]; 32 µg/mL (≈ 104 µM) against Nakaseomyces glabratus [7]. For the same compound, in the test with Candida albicans [4], the minimal inhibitory concentration (MIC) is 0.12 µg/mL (≈ 0.392 µM).

Take `CCCCCOc1ccc(-c2ccc(-c3ccc(C(=O)N[C@H]4C[C@@H](O)[C@@H](O)NC(=O)[C@@H]5[C@@H](O)[C@@H](C)CN5C(=O)[C@H]([C@@H](C)O)NC(=O)[C@H]([C@H](O)[C@@H](O)c5ccc(O)cc5)NC(=O)[C@@H]5C[C@@H](O)CN5C(=O)[C@H]([C@@H](C)O)NC4=O)cc3)cc2)cc1` [ANIDULAFUNGIN] ({pTerphenylCO(4''-OnC5H11)}-[Orn(4R-OH,5R-OH)]T[Hyp][hTyr(3S-OH,4S-OH)]T[Pro(3S-OH,4S-Me)]; lactam 1-C): the MIC50 is 0.03 µg/mL (≈ 0.0263 µM) in the test on Candida tropicalis [1]; 1 µg/mL (≈ 0.877 µM) in the test with Candida parapsilosis [2]; 0.12 µg/mL (≈ 0.105 µM) with Pichia kudriavzevii [3]; 0.015 µg/mL (≈ 0.0132 µM) against Candida albicans [4]; 0.06 µg/mL (≈ 0.0526 µM) with Clavispora lusitaniae [5]; 1 µg/mL (≈ 0.877 µM) in [6]. The same compound had an MIC50 with Nakaseomyces glabratus [7] of 0.03 µg/mL (≈ 0.0263 µM). The MIC90 was 0.06 µg/mL (≈ 0.0526 µM) in the test on Candida tropicalis [1]; 2 µg/mL (≈ 1.75 µM) in the test on Candida parapsilosis [2]; 0.25 µg/mL (≈ 0.219 µM) against Pichia kudriavzevii [3]; 0.015 µg/mL (≈ 0.0132 µM) against Candida albicans [4]; 0.12 µg/mL (≈ 0.105 µM) against Clavispora lusitaniae [5]; 2 µg/mL (≈ 1.75 µM) in test [6]. The MIC90 against Nakaseomyces glabratus [7] was found to be 0.03 µg/mL (≈ 0.0263 µM). Also, in the test on Candida albicans [4], the MIC amounted to 0.015 µg/mL (≈ 0.0132 µM).
